ChEMBL document CHEMBL3425405, “Discovery of Small Molecules for Up-Regulating the Translation of Antiamyloidogenic Secretase, a Disintegrin and Metalloproteinase 10 (ADAM10), by Binding to the G-Quadruplex-Forming Sequence in the 5' Untranslated Region (UTR) of Its mRNA” (J Med Chem, 2015)
Calls of active or inactive are those of the source. No cut-off for these calls is given here.

Assays:
[1] = Toxicity against human HeLa cells assessed as reduction in cell viability after 24 hrs by MTT assay; assay type: cell-based
HeLa [2] = assay: Binding affinity to ADAM10 A10-RNA QGRS (unknown origin) transfected in human HeLa cells assessed as increase in ADAM10 translation efficiency at 1 uM after 24 hrs by Renilla/firefly dual luciferase reporter assay; assay type: cell-based
Summary of the method: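 HeLa cells transfected with 0.8 μg A10-Wt, A10-Mut or A10-Del plasmid (G-quadruplex motif upstream of Renilla in psiCHECK-2). Screening: 24 h at a single 2 μM concentration. Follow-up: plasmid for 12 h, then 0, 0.5, 1 or 2.5 μM for 24 h. Renilla normalized to firefly, relative to untreated control; mean ± SD of three independent measurements.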

HeLa [3] = assay: Binding affinity to VEGF RNA QGRS (unknown origin) transfected in human HeLa cells assessed as increase in ADAM10 translation efficiency at 2.5 uM after 24 hrs by Renilla/firefly dual luciferase reporter assay; assay type: cell-based
Summary of the method: (§1)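 HeLa cells carrying luciferase reporter plasmids with the N-Ras, Bcl-2 or VEGF 5′-UTR quadruplex (or its mutant) treated with compound up to 2.5 μM for 24 h. Renilla/firefly luciferase activity then measured.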

HeLa [4] = assay: Binding affinity to ADAM10 5'-UTR RNA QGRS (unknown origin) transfected in human HeLa cells assessed as increase in luciferase mRNA expression at 0.5 to 2.5 uM after 24 hrs by RT-PCR method; assay type: cell-based
HeLa [5] = assay: Binding affinity to Bcl-2 RNA QGRS (unknown origin) transfected in human HeLa cells assessed as increase in ADAM10 translation efficiency at 2.5 uM after 24 hrs by Renilla/firefly dual luciferase reporter assay; assay type: cell-based; summary of the method: as §1
HeLa [6] = assay: Binding affinity to ADAM10 5'-UTR mutant RNA QGRS (unknown origin) transfected in human HeLa cells assessed as increase in ADAM10 translation efficiency at 1 uM after 24 hrs by Renilla/firefly dual luciferase reporter assay; assay type: cell-based
Summary of the method: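 HeLa cells transfected with 0.8 μg 5′UTR-Wt or 5′UTR-Mut dual-luciferase plasmid. After 12 h, incubated 24 h with 0, 0.5, 1 or 2.5 μM compound. Renilla luciferase normalized to firefly and expressed relative to the ligand-free control; mean ± SD of three independent experiments, each in triplicate.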

HEK-APP [7] = assay: Binding affinity to ADAM10 A10-RNA QGRS (unknown origin) transfected in HEK-APP cells assessed as increase in ADAM10 protein expression at 1 uM after 48 hrs by Western blotting method; assay type: cell-based
Summary of the method: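 HEK-APP cells (DMEM, 10% FBS, 2 mM glutamine, 0.2 mg/mL G418) treated with 0, 0.5, 0.75, 1 or 1.5 μM compound for 48 h. Lysates in Tris/NaCl/EDTA/1% Triton buffer immunoblotted for ADAM10, APP and β-actin; conditioned medium blotted for sAPPα. Signal by densitometry, normalized to β-actin, relative to blank control; mean ± SD, three independent experiments.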

HEK-APP [8] = assay: Binding affinity to ADAM10 A10-RNA QGRS (unknown origin) transfected in HEK-APP cells assessed as change in ADAM10 mRNA expression at 0.5 to 1.5 uM after 48 hrs by RT-PCR method; assay type: cell-based
Summary of the method: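 HEK-APP cells cultured 48 h with 0, 0.5, 0.75, 1 or 1.5 μM compound. Total RNA isolated and ADAM10 mRNA measured by RT-PCR, normalized to β-actin.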

[9] = target: T1, Disintegrin and metalloproteinase domain-containing protein 10 (Homo sapiens) (UniProt O14672); assay: Activation of human recombinant ADAM10 assessed as increase in enzyme activity at 0.25 to 4 uM pre-incubated for 20 mins before fluorogenic alpha-secretase substrate addition and measured 1 hr post substrate addition by monochromator-based multimode microplate reader based method
T1 sequence (whole entry): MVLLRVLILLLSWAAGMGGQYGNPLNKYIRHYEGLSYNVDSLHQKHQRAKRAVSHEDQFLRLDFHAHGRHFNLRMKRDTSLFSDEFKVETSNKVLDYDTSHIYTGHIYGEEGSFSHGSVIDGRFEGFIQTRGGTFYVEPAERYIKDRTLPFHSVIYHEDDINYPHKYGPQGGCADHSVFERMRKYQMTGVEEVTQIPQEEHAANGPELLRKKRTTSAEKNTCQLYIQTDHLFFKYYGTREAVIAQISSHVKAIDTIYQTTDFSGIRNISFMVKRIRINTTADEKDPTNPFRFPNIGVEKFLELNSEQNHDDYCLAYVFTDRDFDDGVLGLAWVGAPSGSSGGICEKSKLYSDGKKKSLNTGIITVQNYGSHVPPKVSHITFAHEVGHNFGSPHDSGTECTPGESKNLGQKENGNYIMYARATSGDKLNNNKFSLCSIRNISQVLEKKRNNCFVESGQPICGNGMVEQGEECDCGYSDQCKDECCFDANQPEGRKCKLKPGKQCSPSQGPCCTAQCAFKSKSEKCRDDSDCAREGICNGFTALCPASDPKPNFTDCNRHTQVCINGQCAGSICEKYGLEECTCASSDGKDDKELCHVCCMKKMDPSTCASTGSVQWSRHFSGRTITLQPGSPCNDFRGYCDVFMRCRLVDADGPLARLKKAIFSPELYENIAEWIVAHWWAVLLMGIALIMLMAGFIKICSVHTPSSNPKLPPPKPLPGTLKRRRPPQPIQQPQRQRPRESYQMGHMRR
Summary of the method: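 Recombinant human ADAM10 (50 ng total protein per sample) preincubated 20 min with 0, 0.25, 0.5, 1, 2, 4 μM compound. Then 2× reaction buffer added (50 μM Tris, 4 μM ZnCl2, 0.01% Brij-35, pH 9.0) with 20 μM fluorogenic α-secretase substrate. Incubated 1 h at 37 °C in the dark; fluorescence read at ex 340/em 490 nm.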

HEK293 [10] = assay: Reduction in Abeta40 protein production in APP expressing HEK cells at 0.75 uM after 48 hrs by ELISA method; assay type: functional, Homo sapiens; design: scale not given: the % may be the effect or the level left
Summary of the method: (§2)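 HEK-APP cells treated 48 h with increasing compound concentrations (0.75, 1, 1.5 μM). Secreted Aβ40 in equal amounts of conditioned medium quantified by sandwich ELISA. Values expressed relative to blank control; mean ± SD of three independent experiments.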

HEK293 [11] = assay: Reduction in Abeta40 protein production in APP expressing HEK cells at 1.5 uM after 48 hrs by ELISA method; assay type: functional, Homo sapiens; design: scale not given: the % may be the effect or the level left; summary of the method: as §2
[12] = Binding affinity to ADAM10 A10-mutant RNA QGRS (unknown origin) by surface plasmon resonance method
[13] = Selectivity index, ratio of affinity to N-Ras RNA QGRS (unknown origin) to ADAM10 A10-Wt RNA QGRS (unknown origin) by Renilla/firefly dual luciferase reporter assay
[14] = Selectivity index, ratio of affinity to Bcl-2 RNA QGRS (unknown origin) to ADAM10 A10-Wt RNA QGRS (unknown origin) by Renilla/firefly dual luciferase reporter assay

With `CCn1c2ccccc2c2cc(/C=C/c3cc(N4CCN(C)CC4)c4ccccc4[n+]3C)ccc21.[I-]` the IC50 at 24 h [1] was 0.0209 mM, the Activity (HeLa [2]) was 46.9% and the Activity (HeLa [3]) was “inactive”. For the same molecule, the Activity (HeLa [4]) was “inactive”, the Activity (HeLa [5]) was 20% and the Activity (HeLa [6]) was “inactive”. For the same molecule, the Activity (HEK-APP [7]) was 76.8%, the Activity (HEK-APP [8]) was “inactive” and the Activity [9] was “Active”. For the same molecule, the Activity (HEK293 [10]) was 7.7%, the Activity (HEK293 [11]) was 40.8% and the Kd [12] was 700 mM. It also gave a Selectivity Index [13] of 3 and a Selectivity Index [14] of 3.
